Inhibition (INH), inhibition and t1/2 data for 4 compounds are collected here from ChEMBL document CHEMBL3352788, “Characterization of selective exosite-binding inhibitors of matrix metalloproteinase 13 that prevent articular cartilage degradation in vitro” (J Med Chem, 2014).

Some results are limits rather than exact numbers.

What is called inhibition is the relative decrease from the control value, in per cent. The low end stands for little suppression, the high end for strong suppression.

Common to all, as to format: ADME
One data set concerns the target T1, Cytochrome P450 2B6 (Homo sapiens, UniProt P20813).
T1 sequence (P20813 whole entry): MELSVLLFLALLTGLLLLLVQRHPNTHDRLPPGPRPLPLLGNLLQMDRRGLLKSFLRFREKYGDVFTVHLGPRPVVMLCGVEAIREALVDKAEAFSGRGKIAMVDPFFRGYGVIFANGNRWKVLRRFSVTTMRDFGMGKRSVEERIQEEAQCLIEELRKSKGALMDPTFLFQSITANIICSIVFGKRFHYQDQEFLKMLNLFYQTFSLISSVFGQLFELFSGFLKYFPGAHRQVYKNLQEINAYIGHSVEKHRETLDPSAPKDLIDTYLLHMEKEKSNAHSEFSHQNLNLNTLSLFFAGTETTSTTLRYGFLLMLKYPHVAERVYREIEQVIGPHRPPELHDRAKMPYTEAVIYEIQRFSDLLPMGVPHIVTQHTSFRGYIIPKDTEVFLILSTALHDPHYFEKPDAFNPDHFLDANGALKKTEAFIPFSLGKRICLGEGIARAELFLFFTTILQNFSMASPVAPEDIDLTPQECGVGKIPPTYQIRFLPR
Kind of data set: (§1) Inhibition of CYP2B6 (unknown origin) using bupropion substrate at 20 uM. The following applies: 20 µM. In short, it runs like this:
(§2)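 Human liver microsomes with probe substrate and an NADPH-regenerating system in 0.1 M potassium phosphate pH 7.4 at 37 °C, run in duplicate. Inhibitor at 0–20 μM (0–2.5 μM for one compound), eight concentrations. Reactions were stopped with acetonitrile/formic acid containing isotope-labelled internal standard, and metabolite area ratios were compared with and without inhibitor. IC50 was taken by linear interpolation between bracketing concentrations.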

The next data set concerns the target Cytochrome P450 2D6 (Homo sapiens, UniProt P10635). Kind of data set: (§3) Inhibition of CYP2D6 (unknown origin) using dextromethophan substrate at 20 uM. Particulars: 20 µM. In short, it runs like this: as §2
The target in another data set is T2, Cytochrome P450 1A2 (Homo sapiens, UniProt P05177).
T2 sequence (P05177 whole entry): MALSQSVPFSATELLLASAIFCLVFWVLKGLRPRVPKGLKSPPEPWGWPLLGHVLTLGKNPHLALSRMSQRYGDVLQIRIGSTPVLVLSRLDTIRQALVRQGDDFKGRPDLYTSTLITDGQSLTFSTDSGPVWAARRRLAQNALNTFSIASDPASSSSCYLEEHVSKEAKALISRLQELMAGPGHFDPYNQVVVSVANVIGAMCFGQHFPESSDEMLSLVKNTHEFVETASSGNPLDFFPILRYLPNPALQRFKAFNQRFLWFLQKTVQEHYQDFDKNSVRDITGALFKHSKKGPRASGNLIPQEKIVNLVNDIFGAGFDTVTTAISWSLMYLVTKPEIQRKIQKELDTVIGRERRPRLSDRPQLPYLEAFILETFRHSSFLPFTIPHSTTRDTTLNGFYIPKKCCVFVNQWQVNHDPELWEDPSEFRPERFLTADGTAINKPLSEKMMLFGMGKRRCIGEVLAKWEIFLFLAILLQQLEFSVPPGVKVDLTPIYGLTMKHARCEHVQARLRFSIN
Put plainly: (§4) Inhibition of CYP1A2 (unknown origin) using tacrin substrate at 20 uM. Particulars: 20 µM. In a few lines:
as §2

A further data set deals with T3, Cytochrome P450 2C8 (Homo sapiens, UniProt P10632).
T3 sequence (P10632 whole entry): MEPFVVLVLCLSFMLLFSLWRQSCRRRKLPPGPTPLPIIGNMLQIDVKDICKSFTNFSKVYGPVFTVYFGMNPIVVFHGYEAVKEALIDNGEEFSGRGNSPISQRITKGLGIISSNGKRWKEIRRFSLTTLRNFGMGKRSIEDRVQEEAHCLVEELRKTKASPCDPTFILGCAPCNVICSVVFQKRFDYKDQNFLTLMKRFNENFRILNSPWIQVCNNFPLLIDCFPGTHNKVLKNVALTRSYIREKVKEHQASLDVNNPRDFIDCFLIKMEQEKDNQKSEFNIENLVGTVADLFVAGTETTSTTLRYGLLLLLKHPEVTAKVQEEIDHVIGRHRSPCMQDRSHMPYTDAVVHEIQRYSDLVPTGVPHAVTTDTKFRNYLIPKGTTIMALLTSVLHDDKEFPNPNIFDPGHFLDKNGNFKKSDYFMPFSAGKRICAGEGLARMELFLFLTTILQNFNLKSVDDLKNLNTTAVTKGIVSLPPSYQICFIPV
Put plainly: (§5) Inhibition of CYP2C8 (unknown origin) using amodiaquine substrate at 20 uM. Particulars: 20 µM. In a few lines: as §2

The target of another data set is Cytochrome P450 2C9 (Homo sapiens, UniProt P11712). Put plainly: (§6) Inhibition of CYP2C9 (unknown origin) using diclofenac substrate at 20 uM. The following applies: 20 µM. In a few lines: as §2
Cytochrome P450 2C9, sequence (P11712 whole entry): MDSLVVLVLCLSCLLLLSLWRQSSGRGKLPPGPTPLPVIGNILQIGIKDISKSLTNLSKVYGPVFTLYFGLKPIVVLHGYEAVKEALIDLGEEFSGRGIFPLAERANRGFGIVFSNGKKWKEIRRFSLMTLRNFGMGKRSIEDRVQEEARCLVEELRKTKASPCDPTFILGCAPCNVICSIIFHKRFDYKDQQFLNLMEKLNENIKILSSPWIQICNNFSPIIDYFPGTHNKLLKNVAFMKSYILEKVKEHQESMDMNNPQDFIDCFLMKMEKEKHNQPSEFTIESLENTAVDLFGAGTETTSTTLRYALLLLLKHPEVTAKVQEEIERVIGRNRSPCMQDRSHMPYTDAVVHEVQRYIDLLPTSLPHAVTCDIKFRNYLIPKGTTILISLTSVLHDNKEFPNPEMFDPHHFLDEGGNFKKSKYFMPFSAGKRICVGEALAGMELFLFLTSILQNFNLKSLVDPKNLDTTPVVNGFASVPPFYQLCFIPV
The target in data set [1] is T4, CYP3A4 (Homo sapiens, UniProt P08684). Kind of data set: Inhibition of CYP3A4 (unknown origin) using midazolam substrate at 2.5 uM. The following applies: probe midazolam. In short, it runs like this:
as §2

Data set [2] concerns the target T4, CYP3A4. Put plainly: Inhibition of CYP3A4 (unknown origin) using testosterone substrate at 2.5 uM. The following applies: probe testosterone. In short, it runs like this:
as §2

The target of data set [3] is T5, CYP2D6 (Homo sapiens, UniProt P10635). Put plainly: Inhibition of CYP2D6 (unknown origin) using dextromethophan substrate at 2.5 uM. The following applies: probe dextromethophan. In a few lines:
as §2

Another data set deals with CYP2C19 (Homo sapiens, UniProt P33261). Kind of data set: Inhibition of CYP2C19 (unknown origin) using (S)-mephentoin substrate at 2.5 uM. Particulars: probe (S)-mephentoin. In a few lines:
as §2

Data set [4] has as its target T6, CYP1A2 (Homo sapiens, UniProt P05177). Put plainly: Inhibition of CYP1A2 (unknown origin) using tacrin substrate at 2.5 uM. Particulars: probe tacrin. In short, it runs like this:
as §2

Data set [5] addresses T7, CYP2C8 (Homo sapiens, UniProt P10632). Kind of data set: Inhibition of CYP2C8 (unknown origin) using amodiaquine substrate at 2.5 uM. The following applies: probe amodiaquine. In short, it runs like this:
as §2

The subject of another data set is Liver microsome. Kind of data set: Half life in human liver microsomes by LC-MS/MS analysis. In a few lines: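 Compound at 1 μM with 1 mg/mL liver microsomes in 100 mM potassium phosphate pH 7.4 at 37 °C with shaking. Reaction started with 1 mM NADPH (final). Aliquots were taken at 0, 5, 10, 20, 40 and 60 min and quenched in acetonitrile. Parallel incubations without NADPH were run.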
In general terms: Liver microsomes are a subcellular fraction often used to study metabolism.

The target in the next data set is CYP2B6 (Homo sapiens, UniProt P20813). Described as §1. The following applies: probe bupropion. In short, it runs like this:
as §2

For data set [6], the target named is T5, CYP2D6. The description is as §3. The following applies: probe dextromethophan. In short, it runs like this:
as §2

Data set [7] has as its target T6, CYP1A2. The description is as §4. Particulars: probe tacrin. In short, it runs like this: as §2
The target in data set [8] is T7, CYP2C8. The data set is described as §5. Particulars: probe amodiaquine. In short, it runs like this: as §2
In another data set the target is CYP2C9 (Homo sapiens, UniProt P11712). Described as §6. The following applies: probe diclofenac. In a few lines: as §2
CYP2C9, sequence (P11712 whole entry): as above

T5 sequence (P10635 whole entry): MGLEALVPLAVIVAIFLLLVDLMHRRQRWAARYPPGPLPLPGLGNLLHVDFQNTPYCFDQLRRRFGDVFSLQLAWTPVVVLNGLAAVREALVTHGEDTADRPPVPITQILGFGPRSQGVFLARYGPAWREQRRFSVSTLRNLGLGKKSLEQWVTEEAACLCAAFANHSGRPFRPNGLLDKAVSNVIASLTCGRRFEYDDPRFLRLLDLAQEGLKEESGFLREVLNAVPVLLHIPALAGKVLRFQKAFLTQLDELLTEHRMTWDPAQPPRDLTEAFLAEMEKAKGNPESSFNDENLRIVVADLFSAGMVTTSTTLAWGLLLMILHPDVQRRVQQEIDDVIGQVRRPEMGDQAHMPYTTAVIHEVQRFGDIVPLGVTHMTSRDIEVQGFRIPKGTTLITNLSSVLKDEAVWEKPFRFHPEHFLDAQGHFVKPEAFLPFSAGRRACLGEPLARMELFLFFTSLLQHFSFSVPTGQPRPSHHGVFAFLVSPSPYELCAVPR
T4 sequence (P08684 whole entry): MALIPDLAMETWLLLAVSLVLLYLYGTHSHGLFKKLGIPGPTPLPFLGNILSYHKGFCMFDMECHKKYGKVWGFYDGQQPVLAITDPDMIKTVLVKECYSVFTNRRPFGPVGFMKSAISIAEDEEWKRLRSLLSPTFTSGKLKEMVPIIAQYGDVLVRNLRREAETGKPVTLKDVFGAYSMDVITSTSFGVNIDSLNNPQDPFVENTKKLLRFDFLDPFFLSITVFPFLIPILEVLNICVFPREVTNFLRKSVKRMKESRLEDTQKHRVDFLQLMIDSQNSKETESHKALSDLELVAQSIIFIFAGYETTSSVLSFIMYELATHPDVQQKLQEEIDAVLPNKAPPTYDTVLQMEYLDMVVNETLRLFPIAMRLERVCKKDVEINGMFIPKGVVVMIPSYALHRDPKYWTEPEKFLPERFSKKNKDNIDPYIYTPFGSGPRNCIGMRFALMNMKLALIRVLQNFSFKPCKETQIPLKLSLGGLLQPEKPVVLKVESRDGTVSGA
Cytochrome P450 2D6, sequence (P10635 whole entry): as the sequence (P10635 whole entry) above
CYP2C19, sequence (P33261 whole entry): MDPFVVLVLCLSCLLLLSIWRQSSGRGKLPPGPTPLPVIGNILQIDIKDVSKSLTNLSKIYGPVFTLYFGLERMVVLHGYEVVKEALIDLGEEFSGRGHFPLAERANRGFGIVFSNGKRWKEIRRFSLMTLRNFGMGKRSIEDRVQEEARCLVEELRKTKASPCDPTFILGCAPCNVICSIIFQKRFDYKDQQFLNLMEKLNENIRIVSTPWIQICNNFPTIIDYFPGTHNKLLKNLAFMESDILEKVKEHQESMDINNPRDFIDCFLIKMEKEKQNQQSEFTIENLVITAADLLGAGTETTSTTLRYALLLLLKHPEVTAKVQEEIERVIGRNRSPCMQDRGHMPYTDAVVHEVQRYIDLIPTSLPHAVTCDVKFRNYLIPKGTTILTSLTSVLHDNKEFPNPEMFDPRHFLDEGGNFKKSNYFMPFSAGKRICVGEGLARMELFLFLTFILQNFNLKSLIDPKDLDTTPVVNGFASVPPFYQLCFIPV

Take `Cc1cc(CNC(=O)c2cc(C(=O)NCc3ccc(F)c(C)c3)ncn2)ccc1F`: the inhibition (INH) on Cytochrome P450 2B6, against Cytochrome P450 2D6, against Cytochrome P450 1A2, at Cytochrome P450 2C8 and on Cytochrome P450 2C9 was more than 10% in each case.
As for `Cn1c(=O)n(Cc2ccc(C(=O)O)cc2)c(=O)c2cc(C#CCc3ccccc3)ccc21`, the inhibition at 2.5 µM was less than 50% against CYP3A4 [1]; less than 50% on CYP3A4 [2]; less than 50% at CYP2D6 [3]; less than 50% at CYP2C19; 17% against CYP1A2 [4]; less than 50% at CYP2C8 [5].
In the data set with Liver microsome, `Oc1nc(SCc2ccc(Cl)cc2)nc2c1CCC2` showed a t1/2 of 10.4 min.
Regarding `COC(=O)c1ccc(CSc2nc3c(c(=O)[nH]2)CCC3)cc1`, the inhibition at 20 µM against CYP2B6 was less than 50%; on CYP2D6 [6], less than 50%; against CYP1A2 [7] it was 29%; against CYP2C8 [8], less than 50%; against CYP2C9, 17%.
